Experimental findings from ChEMBL document CHEMBL4270658, “Synthesis, in vitro and in vivo biological evaluation, COX-1/2 inhibition and molecular docking study of indole-N-acylhydrazone derivatives” (Bioorg Med Chem, 2018) are described below.

Data set [1] deals with Splenocyte. Nature of the data set: Immunomodulatory activity in BALB/c mouse splenocytes assessed as inhibition of concanavalin A-induced lymphocyte proliferation by measuring [methyl-3H]-thymidine uptake at 50 uM after 48 hrs. The format is functional. In a few lines: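 BALB/c splenocytes (5×10⁶ cells/well) in DMEM, triplicate, with concanavalin A (2 μg mL⁻¹) ± compound 48 h at 37 °C, 5% CO₂, then 1 μCi [methyl-³H]thymidine for 12 h; inhibition from thymidine uptake relative to control; dexamethasone positive control.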

Data set [2] is described as follows: Cytotoxicity against mouse J774 macrophages after 72 hrs by Alamar Blue assay. It is filed as cell-based. In general terms: The colour change of resazurin is a common sign of viable cells or microbes.
In data set [3] the test system is Mus musculus. In words: Acute toxicity in Swiss mouse assessed as effect on mean corpuscular hemoglobin level at 2000 mg/kg, po (reference value: 11.16 +/- 0.53 pg). It is filed as organism-based. Conditions: in vivo.
Data set [4] deals with Mus musculus. Nature of the data set: Antiinflammatory activity in carrageenan-induced Swiss mouse assessed as paw volume at 60 mg/kg, po pretreated for 1 hr followed by carrageenan challenge measured after 1 hr by plethysmometric method (reference value: 59.39 +/- 10.59 […]). It is filed as functional.
In data set [5] the test system is Mus musculus. Nature of the data set: Acute toxicity in Swiss mouse assessed as effect on blood cell levels at 2000 mg/kg, po (reference value: 13.0 +/- 0.9 10^6/mm3). Conditions: in vivo. The format is organism-based.
The subject of data set [6] is Mus musculus. In words: Acute toxicity in Swiss mouse assessed as mortality at 2000 mg/kg, po. It is filed as organism-based. Conditions: in vivo. A digest of the protocol: (§1)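 Fixed-dose stepwise procedure following OECD acute oral toxicity guidelines; groups of 3 Swiss Mus musculus mice (20–35 g) dosed orally at 2000 mg kg⁻¹ and observed for clinical signs of pain, suffering and impending death. Test run in duplicate. Animals kept at 22 ± 3 °C, 12 h light/dark, free food and water.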

The test system of data set [7] is Mus musculus. Nature of the data set: Acute toxicity in Swiss mouse assessed as effect on mean corpuscular volume at 2000 mg/kg, po (reference value: 57.3 +/- 3.01 […]). The format is organism-based. Conditions: in vivo.
Data set [8] deals with Mus musculus. Nature of the data set: Antiinflammatory activity in carrageenan-induced Swiss mouse assessed as inhibition of paw edema at 30 mg/kg, po pretreated for 1 hr followed by carrageenan challenge measured after 6 hrs by plethysmometric method. It is filed as functional.
Data set [9] has as its system Mus musculus. Nature of the data set: Acute toxicity in Swiss mouse assessed as effect on leukocyte level at 2000 mg/kg, po (reference value: 10.8 +/- 6.25 10^3/mm3). It is filed as organism-based. Conditions: in vivo.
In data set [10] the target is T1, Prostaglandin G/H synthase 2 (Homo sapiens, UniProt P35354).
T1 sequence (P35354 whole entry): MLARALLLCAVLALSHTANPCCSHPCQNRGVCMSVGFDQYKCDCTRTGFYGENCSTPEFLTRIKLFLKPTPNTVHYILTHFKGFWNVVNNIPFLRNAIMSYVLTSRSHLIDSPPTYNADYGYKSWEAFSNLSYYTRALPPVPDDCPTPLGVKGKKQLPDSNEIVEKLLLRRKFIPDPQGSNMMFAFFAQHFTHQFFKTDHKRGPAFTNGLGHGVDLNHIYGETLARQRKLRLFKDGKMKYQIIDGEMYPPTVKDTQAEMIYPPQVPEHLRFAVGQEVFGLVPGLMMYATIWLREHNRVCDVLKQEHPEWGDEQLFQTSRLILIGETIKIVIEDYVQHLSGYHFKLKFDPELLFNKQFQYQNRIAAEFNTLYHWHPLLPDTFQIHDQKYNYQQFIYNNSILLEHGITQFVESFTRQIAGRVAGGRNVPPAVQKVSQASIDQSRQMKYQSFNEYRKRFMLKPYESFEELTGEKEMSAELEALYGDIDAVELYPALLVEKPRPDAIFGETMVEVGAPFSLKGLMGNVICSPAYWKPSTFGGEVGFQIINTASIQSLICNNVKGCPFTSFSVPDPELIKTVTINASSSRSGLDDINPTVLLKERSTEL
In words: Inhibition of recombinant N-terminal His6-tagged human COX-2 expressed in Baculovirus infected Sf21 cells using arachidonic acid as substrate preincubated for 5 mins followed by substrate addition measured after 1 hr. It is filed as cell-based.

Data set [11] concerns the target T2, Prostaglandin G/H synthase 1 (Ovis aries, UniProt P05979).
T2 sequence (P05979 whole entry): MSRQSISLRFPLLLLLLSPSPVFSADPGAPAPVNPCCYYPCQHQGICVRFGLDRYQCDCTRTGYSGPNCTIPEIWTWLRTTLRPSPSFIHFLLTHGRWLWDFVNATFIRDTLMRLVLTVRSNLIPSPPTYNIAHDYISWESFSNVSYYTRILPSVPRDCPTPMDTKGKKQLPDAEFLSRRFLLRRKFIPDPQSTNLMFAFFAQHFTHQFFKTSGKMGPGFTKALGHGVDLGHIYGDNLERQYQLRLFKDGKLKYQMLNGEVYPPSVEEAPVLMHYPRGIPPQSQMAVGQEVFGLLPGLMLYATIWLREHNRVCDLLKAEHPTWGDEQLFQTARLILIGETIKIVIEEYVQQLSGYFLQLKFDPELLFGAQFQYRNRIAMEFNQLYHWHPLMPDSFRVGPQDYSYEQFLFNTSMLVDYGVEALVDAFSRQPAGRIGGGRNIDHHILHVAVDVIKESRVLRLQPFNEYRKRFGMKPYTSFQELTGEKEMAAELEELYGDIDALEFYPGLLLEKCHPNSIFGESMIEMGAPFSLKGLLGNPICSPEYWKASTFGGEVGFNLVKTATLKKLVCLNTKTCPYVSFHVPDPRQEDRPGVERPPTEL
In words: Inhibition of ovine COX-1 using arachidonic acid as substrate preincubated for 5 mins followed by substrate addition measured after 1 hr.

In data set [12] the test system is Mus musculus. Nature of the data set: Acute toxicity in Swiss mouse assessed as effect on hemoglobin levels at 2000 mg/kg, po (reference value: 14.5 +/- 0.6 g/dl). The format is organism-based. Conditions: in vivo.
The test system of data set [13] is Mus musculus. Nature of the data set: Antiinflammatory activity in carrageenan-induced Swiss mouse assessed as inhibition of paw edema at 60 mg/kg, po pretreated for 1 hr followed by carrageenan challenge measured after 6 hrs by plethysmometric method. The format is functional.
Data set [14] relates to Mus musculus. Nature of the data set: Acute toxicity in Swiss mouse assessed as occurence of ptosis at 2000 mg/kg, po after 1 hr. It is filed as organism-based. Conditions: in vivo. A digest of the protocol:
as §1

Data set [15] has as its system Mus musculus. Nature of the data set: Acute toxicity in Swiss mouse assessed as effect on mean corpuscular hemoglobin concentration level at 2000 mg/kg, po (reference value: 19.5 +/- 0.94%). It is filed as organism-based. Conditions: in vivo.
Data set [16] deals with Mus musculus. In words: Acute toxicity in Swiss mouse assessed as occurence of irritability at 2000 mg/kg, po after 1 hr. It is filed as organism-based. Conditions: in vivo. In a few lines: as §1
The test system of data set [17] is Mus musculus. In words: Acute toxicity in Swiss mouse assessed as effect on hematocrit levels at 2000 mg/kg, po (reference value: 74.7 +/- 6.05%). Conditions: in vivo. The format is organism-based.
Data set [18] is described as follows: Selectivity index, ratio of IC50 for ovine COX-1 to IC50 for recombinant N-terminal His6-tagged human COX-2. In a few lines: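 COX-1 or COX-2 in 100 mM Tris-HCl pH 8.0 with hematin, compound (in DMSO, 1.5–100 μM) preincubated 5 min at room temperature; started with arachidonic acid plus TMPD, absorbance at 610 nm after 1 h; triplicate; IC50 calculated, selectivity index from COX-1 and COX-2 IC50s.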

As to `COc1ccc2[nH]cc(/C=N/NC(=O)CC#N)c2c1`, in [1], the inhibition at 50 µM stood at 43.7%. In data set [2], this molecule had a CC50 at 72 h of 101 µM.
Consider `N#CCC(=O)N/N=C/c1c[nH]c2ccc(Br)cc12`, for which the Activity is 16.8 pg in data set [3]; 48.33 mL in data set [4]; 8.4 ×10⁶ /mm3 in [5]; “Non-Toxic” in data set [6]; 53.6 fL in data set [7]; 5.9 ×10³ /mm3 in data set [9]. Further, the Activity in data set [12] was 14.1 g/dL; in [14], “Non-Toxic”; in [15], 32.9%; in [16] it was “Non-Toxic”; in data set [17], 57.6%. In addition, the inhibition in vivo at 30 mg/kg in [8] was found to be 61.8%. Moreover, the IC50 was 0.25 µM in data set [10] and 0.18 µM in data set [11]. For the same molecule, the inhibition at 50 µM in data set [1] came out at 62.7%. The inhibition in vivo at 60 mg/kg in [13] amounted to 66.3%. Further, half-maximal cytotoxicity in data set [2] (CC50 at 72 h) was put at 144 µM. Besides, in data set [18], the Ratio IC50 was determined as 0.72.
On to `N#CCC(=O)N/N=C/c1c[nH]c2cccc([N+](=O)[O-])c12`, for which, in data set [1], the inhibition at 50 µM was 31%. Further, in [2], the CC50 at 72 h is 66 µM.
For `Cc1ccc2[nH]cc(/C=N/NC(=O)CC#N)c2c1`, in that order: 15.4% and 200 µM.
Take `C[C@@H]1C[C@H]2[C@@H]3CCC4=CC(=O)C=C[C@]4(C)[C@@]3(F)[C@@H](O)C[C@]2(C)[C@@]1(O)C(=O)CO` [DEXAMETHASONE]: in [1], the inhibition at 50 µM came to 74.6%.
On to `N#CCC(=O)N/N=C/c1c[nH]c2ccc(Cl)cc12`, for which the inhibition at 50 µM in data set [1] came to 1.8%. Moreover, it took 76.9 µM to reach half-maximal cytotoxicity in data set [2] (CC50 at 72 h).

In general, inhibition refers to how much of the control response was suppressed. What is called CC50 is the concentration at which the toxic effect on the cells reaches its halfway point. A high value points to better tolerance by the cells. The term inhibition in vivo denotes the change of the read-out against control, counted positive when it falls. The IC50 is the concentration that inhibits the measured activity by half.
